According to publication PMC9989852 (Food and chemical toxicology : an international journal …, 2022):
“And” between values parts separate entries of the source, which are not always exact repeats. Identical values can stand only once.

Key:
[1] = tested on: B6C3F1 mice; assay: Organ weights and body weight after 28-day dermal exposure; format: in vivo; conditions: 28 days
[2] = tested on: B6C3F1 mice; assay: Serum chemistries after 28-day dermal exposure; format: in vivo; conditions: 28 days
In short: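 Female B6C3F1 mice received daily dorsal ear application (25 μl/ear, acetone vehicle). About 24 h after the last dose, blood was taken by cardiac puncture. Serum was separated by centrifugation and stored at −20 °C. ALKP, BUN, glucose and cholesterol were read on a Catalyst DX analyzer. Data are mean ± SE of 4–5 mice, ANOVA with Dunnett's; ALKP was also tested by linear regression (p < 0.05).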

[3] = pH of PFAS; format: physicochemical; conditions: PFAS (5%) in PBS, free acid form
[4] = PFAS concentration in pooled urine; format: in vivo, B6C3F1 mice; conditions: 5%, dermal, 28 days; 5 pooled samples
In short: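 Urine was caught in a weigh boat as it was excreted during CO2 euthanasia, about 24 h after the final daily ear dose (25 μl/ear, acetone vehicle; female B6C3F1 mice). The 5 mice per group were pooled, with variable volume. Samples underwent solid-phase extraction and LC/MS/MS, as linear isomer for short-chain analytes and linear plus branched for the comparator. Each group gave a single value without statistics.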

[5] = ref Russell et al., 2015, Xu et al., 2020; cited from earlier work
[6] = tested on: liver; assay: Liver histopathology after 28-day dermal exposure; format: in vivo, B6C3F1 mice; conditions: 28 days, mice affected of 5
In short: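 Female B6C3F1 mice (5/group) received 25 μl/ear on the dorsal ear surfaces daily, with acetone as vehicle. Tissues were formalin-fixed about 24 h after the last dose: liver remainder, half spleen, right kidney and half ear pinna. Sections were paraffin-embedded, cut at 5 μm and stained with H&E. A veterinary pathologist read them per STP guideline and graded 1 (minimal) to 5 (severe) by extent.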

[7] = tested on: ear pinna; assay: Skin; format: in vivo, B6C3F1 mice; conditions: dermal, 28 days
In short: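 Female B6C3F1 mice (5/group) received 25 μl/ear daily to the dorsal ears in acetone. About 24 h after the last dose, tissues went into RPMI: both auricular dLNs, half spleen and one ear pinna. Single-cell suspensions were acquired on an LSR II, with populations gated per supplemental strategy and FMO gating controls. Results are mean ± SE, n=5, by one-way ANOVA.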

O=C(O)C(F)(F)C(F)(F)C(F)(F)C(F)(F)C(F)(F)C(F)(F)F [PFHpA, Perfluoroheptanoic acid]
body weight or overt signs of toxicity ([1]; 1.25–5%): no changes | thymus weights (% body weight) ([1]; 2.5%, not dose dependent): significantly increased | Liver weight (% body weight), increase vs vehicle-treated mice ([1]; 5%): 18% | kidney weights (% body weight) ([1]; 5%): significantly increased | serum ALKP ([2]; 1.25–5%, linear regression p < 0.05, not significant via ANOVA): significant linear regression increase | serum glucose, increase compared to vehicle control ([2]; 5%): 30% | serum urea nitrogen (BUN), decrease ([2]; 5%): 30% | serum alanine aminotransferase (ALT) ([2]; any concentration, data not shown): No change | pH [3]: 1.49 | urine PFAS concentration [4]: 1200 µg/mL | estimated half-life in humans [5]: 62 to 70 days | Liver: Hypertrophy, centrilobular, hepatocyte, Mild (incidence) ([6]; 1.25%): 0 | Liver: Hypertrophy, centrilobular, hepatocyte, Minimal (incidence) ([6]; 1.25%): 3/5 and 3 | Liver: Hypertrophy, centrilobular, hepatocyte, Mild (incidence) ([6]; 2.5%): 0 | Liver: Hypertrophy, centrilobular, hepatocyte, Minimal (incidence) ([6]; 2.5%): 5/5 and 5 | Liver: Hypertrophy, centrilobular, hepatocyte, Mild (incidence) ([6]; 5%): 3/5 and 3 | Liver: Hypertrophy, centrilobular, hepatocyte, Minimal (incidence) ([6]; 5%): 2/5 and 2 | Ear CD4^+ cell number ([7]; 1.25%): 1.49 ± 0.38 × 10^3 | Ear CD4^+ frequency ([7]; 1.25%): 1.78 ± 0.19% | Ear CD8^+ cell number ([7]; 1.25%): 0.79 ± 0.14 × 10^2 | Ear CD8^+ frequency ([7]; 1.25%): 0.11 ± 0.03% | Ear CD45^+ cell number ([7]; 1.25%): 8.01 ± 1.58 × 10^4 | Ear CD45^+ frequency ([7]; 1.25%): 8.04 ± 1.11% | Ear CD lib- F4/80+ DCs cell number ([7]; 1.25%): 5.44 ± 0.94 × 10^2 | Ear CDllb + F4/80+ DCs cell number ([7]; 1.25%): 4.52 ± 0.98 × 10^2 | Ear CDllb- F4/80+ DCs frequency ([7]; 1.25%): 0.70 ± 0.05% | Ear CDllb- F4/80-DCs cell number ([7]; 1.25%): 1.12 ± 0.29 × 10^3 | Ear CDllb- F4/80-DCs frequency ([7]; 1.25%): 1.34 ± 0.16 % | Ear Dendritic Cells cell number ([7]; 1.25%): 2.18 ± 0.47 × 10^3 | Ear Dendritic Cells frequency ([7]; 1.25%): 2.69 ± 0.15% | Ear Eosinophils cell number ([7]; 1.25%): 1.41 ± 0.42 × 10^3 | Ear Eosinophils frequency ([7]; 1.25%): 1.60 ± 0.26% | Ear NK cell number ([7]; 1.25%): 3.89 ± 0.91 × 10^2 | Ear NK frequency ([7]; 1.25%): 0.48 ± 0.04% | Ear Neutrophils cell number ([7]; 1.25%): 1.59 ± 0.24 × 10^2 | Ear Neutrophils frequency ([7]; 1.25%): 0.21 ± 0.02% | Ear Total Cellularity ([7]; 1.25%): 0.96 ± 0.08 × 10^6 | Ear CD8^+ cell number ([7]; 2.5%): 1.77 ± 0.27 × 10^2 | Ear CD8^+ frequency ([7]; 2.5%): 0.16 ± 0.01% | Ear CD lib- F4/80+ DCs cell number ([7]; 2.5%): 7.95 ± 0.98 × 10^2 | Ear CDllb + F4/80+ DCs cell number ([7]; 2.5%): 13.00 ± 2.97 × 10^2 | Ear CDllb + F4/80+ DCs frequency ([7]; 2.5%): 1.13 ± 0.12 % | Ear CDllb- F4/80+ DCs frequency ([7]; 2.5%): 0.75 ± 0.08 % | Ear CDllb- F4/80-DCs cell number ([7]; 2.5%): 2.42 ± 0.45 × 10^3 | Ear Dendritic Cells frequency ([7]; 2.5%): 4.21 ± 0.26 % | Ear Eosinophils cell number ([7]; 2.5%): 5.54 ± 1.71 × 10^3 | Ear Eosinophils frequency ([7]; 2.5%): 4.57 ± 0.96 % | Ear NK cell number ([7]; 2.5%): 7.43 ± 1.69 × 10^2 | Ear NK frequency ([7]; 2.5%): 0.66 ± 0.08% | Ear Neutrophils cell number ([7]; 2.5%): 2.48 ± 0.43 × 10^2 | Ear CD4^+ cell number ([7]; 5%): 6.06 ± 0.33 × 10^3 | Ear CD4^+ frequency ([7]; 5%): 4.18 ± 0.24 % | Ear CD8^+ cell number ([7]; 5%): 2.81 ± 0.39 × 10^2 | Ear CD8^+ frequency ([7]; 5%): 0.20 ± 0.03 % | Ear CD45^+ cell number ([7]; 5%): 14.60 ± 0.67 × 10^4 | Ear CD45^+ frequency ([7]; 5%): 12.38 ± 0.81% | Ear CD lib- F4/80+ DCs cell number ([7]; 5%): 14.50 ± 0.97 × 10^2 | Ear CDllb + F4/80+ DCs cell number ([7]; 5%): 18.90 ± 1.84 × 10^2 | Ear CDllb + F4/80+ DCs frequency ([7]; 5%): 1.31 ± 0.14 % | Ear CDllb- F4/80+ DCs frequency ([7]; 5%): 1.00 ± 0.07 % | Ear CDllb- F4/80-DCs cell number ([7]; 5%): 3.38 ± 0.19 × 10^3 | Ear CDllb- F4/80-DCs frequency ([7]; 5%): 2.32 ± 0.03% | Ear Dendritic Cells cell number ([7]; 5%): 7.25 ± 0.31 × 10^3 | Ear Dendritic Cells frequency ([7]; 5%): 4.99 ± 0.15 % | Ear Eosinophils cell number ([7]; 5%): 6.45 ± 1.12 × 10^3 | Ear Eosinophils frequency ([7]; 5%): 4.36 ± 0.63 % | Ear NK cell number ([7]; 5%): 7.96 ± 0.70 × 10^2 | Ear NK frequency ([7]; 5%): 0.56 ± 0.07% | Ear Neutrophils cell number ([7]; 5%): 7.10 ± 1.15 × 10^2 | Ear Neutrophils frequency ([7]; 5%): 0.49 ± 0.07 % | Ear Total Cellularity ([7]; 5%): 1.19 ± 0.08 × 10^6
